Consider 36 compounds from ChEMBL document CHEMBL1147685, “Synthesis and SAR of 1,9-dihydro-9-hydroxypyrazolo[3,4-b]quinolin-4-ones as novel, selective c-Jun N-terminal kinase inhibitors” (Bioorg Med Chem Lett, 2006).

For data set [1], the target named is Mitogen-activated protein kinase 8 (Homo sapiens, UniProt P45983). Put plainly: Inhibition of JNK1.
The target of data set [2] is c-Jun N-terminal kinase, JNK (Homo sapiens, UniProt P45983+P53779+P45984). Put plainly: Inhibition of TNF-alpha-stimulated cJun phosphorylation in HepG2 cells. Type of data set: functional, cell-based. The essentials:
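Cell-based ELISA in HepG2 cells detecting phospho-c-Jun after TNFa stimulation. Inhibition of c-Jun phosphorylation read out and expressed as IC50.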

Data set [3] in a line: Stability in human liver microsome after 30 mins. It counts as ADME. The following applies: liver microsomes, read-out: Stability. In outline: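 Parent compound incubated with human liver microsomes for 30 min. Percentage of parent recovered afterwards was measured.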
A general note: Liver microsomes are vesicles of endoplasmic reticulum, rich in cytochrome P450 enzymes.

Data set [4] addresses Mitogen-activated protein kinase 1 (Homo sapiens, UniProt P28482). Put plainly: Inhibition of ERK2.
The target in data set [5] is Mitogen-activated protein kinase 9 (Homo sapiens, UniProt P45984). Put plainly: Inhibition of JNK2.
Chain of Mitogen-activated protein kinase 9 (P45984 whole entry): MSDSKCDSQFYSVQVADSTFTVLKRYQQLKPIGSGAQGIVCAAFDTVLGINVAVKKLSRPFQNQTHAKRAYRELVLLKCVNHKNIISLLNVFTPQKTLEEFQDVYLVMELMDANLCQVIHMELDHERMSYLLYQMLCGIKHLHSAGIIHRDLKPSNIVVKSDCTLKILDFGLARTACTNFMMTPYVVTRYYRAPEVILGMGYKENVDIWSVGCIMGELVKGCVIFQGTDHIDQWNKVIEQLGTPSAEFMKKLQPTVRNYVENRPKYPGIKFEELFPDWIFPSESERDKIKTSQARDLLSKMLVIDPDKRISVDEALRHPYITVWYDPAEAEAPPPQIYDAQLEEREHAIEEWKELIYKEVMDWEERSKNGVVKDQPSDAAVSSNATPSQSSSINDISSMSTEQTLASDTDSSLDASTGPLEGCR
In data set [6] the target is MAP kinase p38 (Homo sapiens, UniProt O15264+Q15759+Q16539+P53778). Put plainly: Inhibition of p38. It counts as protein assay.

Chain of Mitogen-activated protein kinase 8 (P45983 whole entry): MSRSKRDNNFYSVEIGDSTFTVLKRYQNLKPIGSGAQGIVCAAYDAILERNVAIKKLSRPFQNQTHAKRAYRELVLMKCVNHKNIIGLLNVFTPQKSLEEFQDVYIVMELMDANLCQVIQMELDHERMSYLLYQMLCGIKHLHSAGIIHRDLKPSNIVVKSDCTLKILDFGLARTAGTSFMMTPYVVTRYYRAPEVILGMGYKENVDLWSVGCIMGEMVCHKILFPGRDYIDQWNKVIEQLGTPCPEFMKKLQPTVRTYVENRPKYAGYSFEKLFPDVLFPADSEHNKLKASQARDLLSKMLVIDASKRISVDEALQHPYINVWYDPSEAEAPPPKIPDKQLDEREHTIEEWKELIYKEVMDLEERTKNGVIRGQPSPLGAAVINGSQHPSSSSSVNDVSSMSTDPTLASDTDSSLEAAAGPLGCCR
Chain of Mitogen-activated protein kinase 1 (P28482 whole entry): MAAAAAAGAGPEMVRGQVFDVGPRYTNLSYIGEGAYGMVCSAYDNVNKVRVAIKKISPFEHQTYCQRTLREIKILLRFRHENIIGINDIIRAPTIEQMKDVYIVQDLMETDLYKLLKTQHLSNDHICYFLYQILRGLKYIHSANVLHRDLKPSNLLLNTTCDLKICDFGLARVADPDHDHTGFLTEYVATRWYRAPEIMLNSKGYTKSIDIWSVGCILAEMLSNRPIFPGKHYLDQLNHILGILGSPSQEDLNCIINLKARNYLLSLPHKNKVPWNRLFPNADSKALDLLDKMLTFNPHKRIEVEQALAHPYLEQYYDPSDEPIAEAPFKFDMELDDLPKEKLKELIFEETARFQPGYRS

One may read the IC50 as the concentration at which inhibition is half-maximal. In the case of `CCOn1c2ccc(Cl)cc2c(=O)c2c(C)nn(C)c21`, the IC50 in data set [1] was 2.78 µM; in data set [2], 10.6 µM.

Turning to `Cc1nn(CCO)c2c1c(=O)c1cc(Cl)ccc1n2O`, the half-maximal inhibitory concentration (IC50) was 7.67 µM in data set [1] and greater than 30 µM in data set [2].

On to `CCOC(=O)Cn1nc(C)c2c(=O)c3cc(Cl)ccc3n(O)c21`, for which the IC50 in data set [1] is 7.64 µM; in data set [2] it was greater than 30 µM.

As to `CNC(=O)CCCc1nn(C)c2c1c(=O)c1cc(Cl)ccc1n2O`, the values for the IC50 in data set [1] and in data set [2] were 0.75 µM and greater than 30 µM, respectively.

`CN(C)c1cc2c(cc1Cl)c(=O)c1c(C(F)(F)F)nn(C)c1n2O` registered a 50% inhibitory concentration (IC50) in data set [1] greater than 10 µM.

Turning to `CC(C)c1nn(C)c2c1c(=O)c1cc(Cl)ccc1n2O`, the IC50 in data set [1] was 2.64 µM; in data set [2], greater than 30 µM.

In the case of `Cc1nn(C)c2c1c(=O)c1cc(-c3cc[nH]n3)ccc1n2O`, the half-inhibitory concentration (IC50) in data set [1] was greater than 10 µM.

In data set [1], `Cc1nn(C)c2c1c(=O)c1cc(-c3ccccc3)ccc1n2O` came in with an IC50 greater than 10 µM.

For `CC(=O)NCCc1nn(C)c2c1c(=O)c1cc(Cl)ccc1n2O`, the values for the IC50 in data set [1] and in data set [2] were 0.78 µM and greater than 30 µM, respectively.

Turning to `Cc1nn(C)c2c1c(=O)c1cc(Cl)ccc1n2O`, the remaining at 0.5 h in data set [3] worked out at 100%. In addition, the IC50 is greater than 50 µM in data set [4], 3.1 µM in data set [5], greater than 50 µM in data set [6] and greater than 30 µM in data set [2].

In the case of `CCCc1nn(C)c2c1c(=O)c1cc(Cl)ccc1n2O`, the figures for the IC50 in data set [1] and in data set [2] were 1.31 µM and 26.6 µM, respectively.

For the compound `Cn1nc(C(F)(F)F)c2c(=O)c3cc(Cl)c(Cl)cc3n(O)c21`, the half-maximal inhibitory concentration (IC50) in data set [1] is 5.14 µM; in data set [2] it was greater than 30 µM.

`COc1cc(Cl)cc2c(=O)c3c(C(F)(F)F)nn(C)c3n(O)c12` displayed an IC50 in data set [1] greater than 10 µM.

In data set [1], `Cc1nn(C)c2c1c(=O)c1ccccc1n2O` showed an IC50 greater than 10 µM.

Turning to `Cn1c2[n+]([O-])c3ccc(Cl)cc3c(=O)c-2c2n1C(=O)NCC2`, the IC50 in data set [1] was found to be 0.29 µM; in data set [2] it was 0.85 µM.

Turning to `COC(=O)c1nn(C)c2c1c(=O)c1cc(Cl)ccc1n2O`, the concentration for half-maximal inhibition (IC50) in data set [1] is greater than 10 µM.

Regarding `Cc1nn(CC(=O)O)c2c1c(=O)c1cc(Cl)ccc1n2O`, the values for the IC50 in data set [1] and in data set [2] were 4.41 µM and greater than 30 µM, respectively.

For `Cn1nc(CCCC(=O)O)c2c(=O)c3cc(Cl)ccc3n(O)c21`, the IC50 in data set [1] is 2.74 µM; in data set [2], greater than 30 µM.

In data set [1], `Cc1nn(C)c2nc3ccc(Cl)cc3c(O)c12` came in with a half-inhibitory concentration (IC50) greater than 10 µM.

On to `CCc1nn(C)c2c1c(=O)c1cc(Cl)ccc1n2O`, for which the IC50 in data set [1] is 0.96 µM; in data set [2] it was 32 µM.

As to `CCNC(=O)NCCCc1nn(C)c2c1c(=O)c1cc(Cl)ccc1n2O`, the half-inhibitory concentration (IC50) in data set [1] is 0.5 µM; in data set [2], greater than 30 µM.

In the case of `CCOC(=O)NCCc1nn(C)c2c1c(=O)c1cc(Cl)ccc1n2O`, the IC50 is 0.43 µM in data set [1] and greater than 30 µM in data set [2].

Take `CCn1nc(C)c2c(=O)c3cc(Cl)ccc3n(O)c21`: the half-maximal inhibitory concentration (IC50) was 4.19 µM in data set [1] and greater than 30 µM in data set [2].

Regarding `Cc1nn(C)c2c1c(=O)c1cc(Cl)ccc1n2OC1CCCC1`, the IC50 in data set [1] was greater than 10 µM.

In data set [1], `Cn1nc(C(C)(C)C)c2c(=O)c3cc(Cl)ccc3n(O)c21` registered a half-maximal inhibitory concentration (IC50) greater than 10 µM.

As for `CCCCc1nn(C)c2c1c(=O)c1cc(Cl)ccc1n2O`, the results for the IC50 in data set [1] and in data set [2] were 0.52 µM and greater than 30 µM, respectively.

`Cc1nn(C)c2c1c(=O)c1cc(Cl)ccc1n2OC(C)C` displayed an IC50 in data set [1] greater than 10 µM.

In data set [1], `Cn1nc(CCC(=O)O)c2c(=O)c3cc(Cl)ccc3n(O)c21` displayed a 50% inhibitory concentration (IC50) greater than 10 µM.

Compound `Cn1nc(-c2ccc(N)cc2)c2c(=O)c3cc(Cl)ccc3n(O)c21` gave an IC50 in data set [1] greater than 10 µM.

As for `Cc1nn(C)c2c1c(=O)c1cc(Cl)ccc1n2OCc1ccccc1`, in data set [1], the IC50 is greater than 10 µM.

For `CNC(=O)Cn1nc(C)c2c(=O)c3cc(Cl)ccc3n(O)c21`, the half-maximal inhibitory concentration (IC50) was 8.77 µM in data set [1] and greater than 30 µM in data set [2].

On to `Cn1nc(CCN)c2c(=O)c3cc(Cl)ccc3n(O)c21`, for which the half-inhibitory concentration (IC50) is 2.83 µM in data set [1] and greater than 30 µM in data set [2].

Consider `Cc1nn(C)c2c1c(=O)c1cc(Br)ccc1n2O`, for which the IC50 in data set [1] is 0.92 µM; in data set [2], greater than 30 µM.

On to `COn1c2ccc(Cl)cc2c(=O)c2c(C)nn(C)c21`, for which the IC50 is 4.59 µM in data set [1] and 19.4 µM in data set [2].

In the case of `COCCc1nn(C)c2c1c(=O)c1cc(Cl)ccc1n2O`, the IC50 in data set [1] stood at 2.41 µM; in data set [2], 14.7 µM.

In data set [1], `Cn1nc(C(F)(F)F)c2c(=O)c3c(Cl)c(Cl)ccc3n(O)c21` yielded a half-inhibitory concentration (IC50) greater than 10 µM.
